Source: ChEMBL document CHEMBL1138205, “Novel heterobivalent tacrine derivatives as cholinesterase inhibitors with notable selectivity toward butyrylcholinesterase” (J Med Chem, 2006)
Activity calls are given as the source filed them. The rule behind the calls is not given here.

Legend:
Acetylcholinesterase [1] = target: Acetylcholinesterase (Electrophorus electricus, UniProt O42275); assay: (§1) Inhibition of Electrophorus electricus AChE
Acetylcholinesterase [2] = target: Acetylcholinesterase (Torpedo californica, UniProt P04058); assay: Inhibition of Torpedo californica AChE; design: species or system Tetronarce californica
Procedure, shortened: (§2)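 Ellman-type spectrophotometric assay at 412 nm in 100 mM sodium phosphate, 100 mM NaCl, pH 7.3, with DTNB. Enzymes: E. electricus AChE (soluble G4), recombinant T. californica AChE (Pichia pastoris, G4), recombinant human AChE (HEK 293, G2/G4), human plasma BChE (G4). Enzyme (~3 U/mL stock) and inhibitor preincubated 15 min at 25 °C. Acetylthiocholine (AChE) or butyrylthiocholine (BChE) then started the reaction. IC50 in duplicate from ≥4 inhibitor concentrations.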

Acetylcholinesterase [3] = target: T1, Acetylcholinesterase (Homo sapiens, UniProt P22303); assay: Inhibition of human AChE; procedure, shortened: as §2
Cholinesterase = Cholinesterase (Homo sapiens, UniProt P06276); assay: Inhibition of human plasma BChE; format: cell-free; procedure, shortened: as §2
[4] = target: Cholinesterases; ACHE & BCHE (Homo sapiens) (UniProt P06276+P22303); assay: Selectivity for human BChE over human AChE
Procedure, shortened: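 Ratio of IC50 for recombinant human AChE to IC50 for human plasma BChE. Both were measured by DTNB absorbance at 412 nm, pH 7.3, after 15 min enzyme–inhibitor preincubation at 25 °C. Acetyl- or butyrylthiocholine served as substrate. Each IC50 in duplicate from ≥4 inhibitor concentrations.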

[5] = target: Acetylcholinesterase (Electrophorus electricus) (UniProt O42275); assay: as §1
[6] = target: Acetylcholinesterase (Electrophorus electricus) (UniProt O42275); assay: Inhibition of Electrophorus electricus AChE at 100 uM
Acetylcholinesterase [7] = target: T1, Acetylcholinesterase; assay: Inhibition of human AChE at 100 uM

T1 sequence (P22303 whole entry): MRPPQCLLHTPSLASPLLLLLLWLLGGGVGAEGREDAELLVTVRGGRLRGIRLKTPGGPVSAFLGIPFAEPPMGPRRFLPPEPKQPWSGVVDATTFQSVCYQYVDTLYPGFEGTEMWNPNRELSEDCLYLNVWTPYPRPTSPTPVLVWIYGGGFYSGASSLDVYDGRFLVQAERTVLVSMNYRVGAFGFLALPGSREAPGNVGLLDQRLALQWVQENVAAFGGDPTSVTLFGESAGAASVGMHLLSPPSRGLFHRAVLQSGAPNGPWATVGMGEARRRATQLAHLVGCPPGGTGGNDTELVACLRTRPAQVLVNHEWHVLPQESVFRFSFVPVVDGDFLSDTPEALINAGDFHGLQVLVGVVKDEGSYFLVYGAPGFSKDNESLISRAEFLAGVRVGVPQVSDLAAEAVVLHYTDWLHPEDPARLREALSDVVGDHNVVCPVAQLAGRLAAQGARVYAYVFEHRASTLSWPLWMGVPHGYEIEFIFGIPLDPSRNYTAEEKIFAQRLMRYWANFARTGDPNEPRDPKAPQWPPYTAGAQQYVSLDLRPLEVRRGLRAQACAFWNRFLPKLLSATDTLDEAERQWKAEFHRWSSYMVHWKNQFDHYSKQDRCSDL
Chain of Cholinesterase (P06276 whole entry): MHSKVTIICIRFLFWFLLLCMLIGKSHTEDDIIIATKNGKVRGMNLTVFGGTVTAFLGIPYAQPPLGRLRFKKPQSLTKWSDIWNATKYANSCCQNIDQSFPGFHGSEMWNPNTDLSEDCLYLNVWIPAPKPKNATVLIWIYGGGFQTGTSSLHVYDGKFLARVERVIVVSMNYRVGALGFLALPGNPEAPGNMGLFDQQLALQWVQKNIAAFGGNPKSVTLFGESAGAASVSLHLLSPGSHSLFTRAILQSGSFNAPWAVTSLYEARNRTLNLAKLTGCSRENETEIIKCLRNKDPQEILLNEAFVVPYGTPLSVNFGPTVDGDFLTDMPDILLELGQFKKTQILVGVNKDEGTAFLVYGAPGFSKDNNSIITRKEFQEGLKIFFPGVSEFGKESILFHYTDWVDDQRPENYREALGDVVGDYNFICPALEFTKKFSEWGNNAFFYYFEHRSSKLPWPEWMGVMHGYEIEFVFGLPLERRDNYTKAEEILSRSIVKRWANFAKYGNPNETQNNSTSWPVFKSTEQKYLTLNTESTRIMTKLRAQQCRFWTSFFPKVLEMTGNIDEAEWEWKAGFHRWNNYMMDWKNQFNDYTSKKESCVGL
Chain of Cholinesterases; ACHE & BCHE (Homo sapiens) (P06276 whole entry, looked up): as the sequence (P06276 whole entry) above
Chain of Cholinesterases; ACHE & BCHE (Homo sapiens) (P22303 whole entry, looked up): as the sequence (P22303 whole entry) above
Chain of Acetylcholinesterase (Electrophorus electricus, UniProt O42275) (O42275 whole entry): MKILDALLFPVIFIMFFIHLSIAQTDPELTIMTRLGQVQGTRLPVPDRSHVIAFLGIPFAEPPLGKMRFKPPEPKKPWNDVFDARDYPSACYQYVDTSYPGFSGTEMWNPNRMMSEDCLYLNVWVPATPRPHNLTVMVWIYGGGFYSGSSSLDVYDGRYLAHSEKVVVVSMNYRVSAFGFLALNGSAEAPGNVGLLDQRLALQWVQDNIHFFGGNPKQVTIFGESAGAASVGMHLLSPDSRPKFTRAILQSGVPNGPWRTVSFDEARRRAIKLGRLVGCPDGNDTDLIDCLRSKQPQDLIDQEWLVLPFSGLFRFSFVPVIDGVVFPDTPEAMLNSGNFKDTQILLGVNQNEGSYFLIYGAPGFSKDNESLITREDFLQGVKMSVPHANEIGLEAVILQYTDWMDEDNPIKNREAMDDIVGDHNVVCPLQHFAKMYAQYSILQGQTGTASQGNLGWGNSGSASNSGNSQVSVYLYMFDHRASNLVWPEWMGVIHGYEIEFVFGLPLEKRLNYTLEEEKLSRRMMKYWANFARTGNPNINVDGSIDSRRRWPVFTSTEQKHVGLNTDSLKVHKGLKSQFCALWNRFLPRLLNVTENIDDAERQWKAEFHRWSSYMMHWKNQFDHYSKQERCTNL
Chain of Acetylcholinesterase (Torpedo californica, UniProt P04058) (P04058 whole entry): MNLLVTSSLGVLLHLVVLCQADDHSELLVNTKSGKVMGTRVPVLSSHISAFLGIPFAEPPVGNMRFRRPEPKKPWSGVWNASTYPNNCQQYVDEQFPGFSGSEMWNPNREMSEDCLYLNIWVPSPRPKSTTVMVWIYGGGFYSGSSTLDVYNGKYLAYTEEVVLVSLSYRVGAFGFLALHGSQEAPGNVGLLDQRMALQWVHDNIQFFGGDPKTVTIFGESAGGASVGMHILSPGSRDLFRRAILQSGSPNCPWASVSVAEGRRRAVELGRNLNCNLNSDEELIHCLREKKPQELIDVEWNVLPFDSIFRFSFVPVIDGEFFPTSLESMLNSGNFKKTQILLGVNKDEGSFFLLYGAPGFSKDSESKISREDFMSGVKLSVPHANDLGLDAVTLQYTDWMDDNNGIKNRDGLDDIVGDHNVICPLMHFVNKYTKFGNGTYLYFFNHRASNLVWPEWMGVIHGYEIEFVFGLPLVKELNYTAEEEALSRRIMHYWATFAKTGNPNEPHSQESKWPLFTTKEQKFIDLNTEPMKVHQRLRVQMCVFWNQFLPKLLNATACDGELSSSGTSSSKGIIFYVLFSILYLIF
Chain of Acetylcholinesterase (Electrophorus electricus) (O42275 24-633 limits assumed): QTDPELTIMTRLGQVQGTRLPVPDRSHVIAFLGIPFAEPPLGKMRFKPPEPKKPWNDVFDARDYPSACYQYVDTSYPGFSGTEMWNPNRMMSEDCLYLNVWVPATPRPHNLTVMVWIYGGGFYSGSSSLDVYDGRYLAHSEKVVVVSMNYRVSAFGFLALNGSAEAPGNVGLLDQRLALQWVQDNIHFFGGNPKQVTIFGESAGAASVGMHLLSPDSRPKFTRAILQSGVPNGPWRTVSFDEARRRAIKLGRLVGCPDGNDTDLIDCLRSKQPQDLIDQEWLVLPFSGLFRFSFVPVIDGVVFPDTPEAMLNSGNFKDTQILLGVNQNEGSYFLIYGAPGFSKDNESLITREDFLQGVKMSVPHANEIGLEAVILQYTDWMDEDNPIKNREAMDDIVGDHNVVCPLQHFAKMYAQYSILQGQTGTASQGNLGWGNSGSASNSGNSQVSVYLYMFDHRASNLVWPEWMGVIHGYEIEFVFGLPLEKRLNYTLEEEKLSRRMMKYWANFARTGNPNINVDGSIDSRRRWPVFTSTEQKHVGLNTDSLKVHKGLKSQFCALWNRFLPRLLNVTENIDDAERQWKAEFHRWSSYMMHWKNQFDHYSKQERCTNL

Compound	IC50 (Acetylcholinesterase [1]) [nM]	IC50 (Acetylcholinesterase [2]) [nM]	IC50 (Acetylcholinesterase [3]) [nM]	IC50 (Cholinesterase) [nM]	Ratio IC50 [4]	Activity [5] [nM]	Activity [6]	Activity (Acetylcholinesterase [7])
COc1cc(C(=O)NCC(=O)NNc2c3c(nc4ccccc24)CCCC3)cc(OC)c1OC	104	163	51.6	27.6	1.87	–	–	–
COc1cc(C(=O)NCCCCCCCC(=O)NNc2c3c(nc4ccccc24)CCCC3)cc(OC)c1OC	3.25	17.2	5.24	0.293	17.9	3.23	–	–
COc1cc(C(=O)NCCCCCC(=O)NNc2c3c(nc4ccccc24)CCCC3)cc(OC)c1OC	20.1	55.7	18.2	0.969	18.8	–	–	–
COc1cc(C(=O)NCCCCCCCC(=O)NN)cc(OC)c1OC	18000	–	–	–	–	–	–	–
COc1cc(C(=O)NCCCC(=O)NNc2c3c(nc4ccccc24)CCCC3)cc(OC)c1OC	60.5	26.3	241	7.13	33.8	–	–	–
COc1cc(CCC(=O)NCCCC(=O)NNc2c3c(nc4ccccc24)CCCC3)cc(OC)c1OC	52.1	158	72.1	0.226	319	–	–	–
CCOCC(=O)CCCCCCCNC(=O)c1cc(OC)c(OC)c(OC)c1	> 250000	–	–	–	–	–	–	–
CCN(CC)C(C)C(=O)N1c2ccccc2Sc2ccccc21 (stereo not drawn)	–	34700	–	3370	12000	–	inactive	inactive
COc1cc(CCC(=O)NCC(=O)NNc2c3c(nc4ccccc24)CCCC3)cc(OC)c1OC	122	40.1	40.7	24	1.7	–	–	–
COc1cc(C(=O)NCCC(=O)NNc2c3c(nc4ccccc24)CCCC3)cc(OC)c1OC	100	49.5	89.2	12.8	6.97	–	–	–
COc1cc(C(=O)NCCCCC(=O)NNc2c3c(nc4ccccc24)CCCC3)cc(OC)c1OC	20.2	18.1	17	1.68	10.1	–	–	–
COc1cc(CCC(=O)NCCCCC(=O)NNc2c3c(nc4ccccc24)CCCC3)cc(OC)c1OC	54.7	102	59	0.139	424	–	–	–
COc1cc(CCC(=O)NCCC(=O)NNc2c3c(nc4ccccc24)CCCC3)cc(OC)c1OC	102	68.9	135	6.03	22.4	–	–	–
COc1cc(C(=O)NCCCCCCC(=O)NNc2c3c(nc4ccccc24)CCCC3)cc(OC)c1OC	9.76	25.2	5.65	0.523	10.8	–	–	–
COc1cc(C(=O)NNc2c3c(nc4ccccc24)CCCC3)cc(OC)c1OC	2260	21.1	386	1.7	227	–	–	–
COc1cc(CCC(=O)NCCCCCC(=O)NNc2c3c(nc4ccccc24)CCCC3)cc(OC)c1OC	20.2	39.8	8.39	0.141	59.5	–	–	–
COc1cc(CCC(=O)NNc2c3c(nc4ccccc24)CCCC3)cc(OC)c1OC	–	40.1	365	12.1	30.2	–	–	–
NNc1c2c(nc3ccccc13)CCCC2	13000	–	–	–	–	–	–	–
